Measured values taken from ChEMBL document CHEMBL3352363, “1,4-disubstituted-[1,2,3]triazolyl-containing analogues of MT-II: design, synthesis, conformational analysis, and biological activity” (J Med Chem, 2014).
Where a SMILES comes first, the peptide text is derived from it. Bridges are numbered along the chain shown (N, C = ends). Triazole bridges read from a SMILES are 1,4-linked. [ ]: non-standard residue; d: D form. Lys(N3) = [N-]=[N+]=NCCCC[C@H](N)C(=O)O; Nle = CCCC[C@H](N)C(=O)O; Pra = C#CC[C@H](N)C(=O)O

How the values were obtained:
Type in all cases: functional, cell-based
[1] = target: Melanocyte-stimulating hormone receptor (Mus musculus, UniProt Q01727); assay: Activity at mouse MC1R expressed in HEK293 cells assessed as cAMP accumulation by CRE/beta-galactosidase reporter gene assay
Summary of the method: (§1)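 Stably transfected HEK-293 cells transiently transfected with 4 μg CRE/β-galactosidase reporter, 5000–15000 cells plated on collagen-treated wells overnight. Lysates frozen −80 °C; ONPG substrate at 37 °C, OD405 normalized to protein (OD595).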

Melanocortin receptor 5 = Melanocortin receptor 5 (Mus musculus, UniProt P41149); assay: Activity at mouse MC5R expressed in HEK293 cells assessed as cAMP accumulation by CRE/beta-galactosidase reporter gene assay; summary of the method: as §1
Melanocortin receptor 4 = Melanocortin receptor 4 (Mus musculus, UniProt P56450); assay: Activity at mouse MC4R expressed in HEK293 cells assessed as cAMP accumulation by CRE/beta-galactosidase reporter gene assay; summary of the method: as §1
Melanocortin receptor 3 = Melanocortin receptor 3 (Mus musculus, UniProt P33033); assay: Activity at mouse MC3R expressed in HEK293 cells assessed as cAMP accumulation by CRE/beta-galactosidase reporter gene assay; summary of the method: as §1
Melanocortin receptor 3, sequence (P33033 whole entry): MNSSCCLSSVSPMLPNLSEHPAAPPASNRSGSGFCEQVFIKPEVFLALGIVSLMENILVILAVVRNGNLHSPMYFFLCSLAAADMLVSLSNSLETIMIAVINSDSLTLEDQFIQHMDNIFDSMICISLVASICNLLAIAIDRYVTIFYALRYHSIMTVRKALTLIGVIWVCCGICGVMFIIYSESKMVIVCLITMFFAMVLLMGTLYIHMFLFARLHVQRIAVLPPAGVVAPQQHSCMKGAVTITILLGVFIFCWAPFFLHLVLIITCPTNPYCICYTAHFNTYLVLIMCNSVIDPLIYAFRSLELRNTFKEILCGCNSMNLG

Melanocyte-stimulating hormone receptor, sequence (Q01727 whole entry): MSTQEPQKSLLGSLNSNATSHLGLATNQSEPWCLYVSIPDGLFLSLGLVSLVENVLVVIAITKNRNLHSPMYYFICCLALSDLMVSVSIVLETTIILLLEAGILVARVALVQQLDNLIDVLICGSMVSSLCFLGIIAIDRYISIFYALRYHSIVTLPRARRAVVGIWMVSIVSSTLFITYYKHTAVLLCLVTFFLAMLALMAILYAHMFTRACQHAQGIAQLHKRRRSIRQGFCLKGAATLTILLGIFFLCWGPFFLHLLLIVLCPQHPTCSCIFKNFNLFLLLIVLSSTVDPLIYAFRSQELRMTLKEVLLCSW
Melanocortin receptor 5, sequence (P41149 whole entry): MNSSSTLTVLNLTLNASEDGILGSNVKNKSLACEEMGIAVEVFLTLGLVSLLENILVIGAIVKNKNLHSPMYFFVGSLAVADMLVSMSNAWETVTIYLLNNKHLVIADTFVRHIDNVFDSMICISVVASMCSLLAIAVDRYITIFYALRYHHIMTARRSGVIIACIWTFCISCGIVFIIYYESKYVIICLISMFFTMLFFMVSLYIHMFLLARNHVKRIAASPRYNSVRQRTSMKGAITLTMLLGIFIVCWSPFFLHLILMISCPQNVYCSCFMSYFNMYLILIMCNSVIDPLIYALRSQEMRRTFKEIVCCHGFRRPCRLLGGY
Melanocortin receptor 4, sequence (P56450 whole entry): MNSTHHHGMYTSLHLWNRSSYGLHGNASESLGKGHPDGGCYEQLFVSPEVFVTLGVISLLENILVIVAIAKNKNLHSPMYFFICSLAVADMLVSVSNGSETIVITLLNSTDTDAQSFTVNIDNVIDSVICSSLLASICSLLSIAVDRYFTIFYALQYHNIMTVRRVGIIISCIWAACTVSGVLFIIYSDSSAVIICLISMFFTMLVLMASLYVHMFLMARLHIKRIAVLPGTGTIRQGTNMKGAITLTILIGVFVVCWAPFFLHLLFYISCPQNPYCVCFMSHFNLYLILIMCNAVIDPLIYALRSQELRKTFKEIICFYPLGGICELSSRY

Row | SMILES | EC50 [1] [nM] | EC50 (Melanocortin receptor 5) [nM] | EC50 (Melanocortin receptor 4) [nM] | EC50 (Melanocortin receptor 3) [nM]
1 | CCCC[C@H](NC(C)=O)C(=O)N[C@H]1CCc2cn(nn2)CC[C@@H](C(N)=O)NC(=O)[C@H](Cc2c[nH]c3ccccc23)NC(=O)[C@H](CCCNC(=N)N)NC(=O)[C@@H](Cc2ccccc2)NC(=O)[C@H](Cc2cnc[nH]2)NC1=O | 0.32 | 0.15 | 0.14 | 0.63
2 | CCCC[C@H](NC(C)=O)C(=O)N[C@H]1Cn2cc(nn2)CCCC[C@@H](C(N)=O)NC(=O)[C@H](Cc2c[nH]c3ccccc23)NC(=O)[C@H](CCCNC(=N)N)NC(=O)[C@@H](Cc2ccccc2)NC(=O)[C@H](Cc2cnc[nH]2)NC1=O | 0.53 |  | 0.14 | 0.6
3 | CCCC[C@H](NC(C)=O)C(=O)N[C@H]1CCCCn2cc(nn2)C[C@@H](C(N)=O)NC(=O)[C@H](Cc2c[nH]c3ccccc23)NC(=O)[C@H](CCCNC(=N)N)NC(=O)[C@@H](Cc2ccccc2)NC(=O)[C@H](Cc2cnc[nH]2)NC1=O (Ac-[Nle][Lys(N3)]H[dF]RW[Pra]-NH2; triazole 2-7) | 0.85 | 1.76 | 0.58 | 3.7
4 | CCCC[C@H](NC(C)=O)C(=O)N[C@H]1CCCCc2cn(nn2)C[C@@H](C(N)=O)NC(=O)[C@H](Cc2c[nH]c3ccccc23)NC(=O)[C@H](CCCNC(=N)N)NC(=O)[C@@H](Cc2ccccc2)NC(=O)[C@H](Cc2cnc[nH]2)NC1=O | 0.087 |  |  | 0.2
5 | CCCC[C@H](NC(C)=O)C(=O)N[C@H]1Cc2cn(nn2)CCCC[C@@H](C(N)=O)NC(=O)[C@H](Cc2c[nH]c3ccccc23)NC(=O)[C@H](CCCNC(=N)N)NC(=O)[C@@H](Cc2ccccc2)NC(=O)[C@H](Cc2cnc[nH]2)NC1=O | 5.18 | 1.93 | 1.62 | 3.14
6 | C#CC[C@H](NC(=O)[C@H](Cc1c[nH]c2ccccc12)NC(=O)[C@H](CCCNC(=N)N)NC(=O)[C@@H](Cc1ccccc1)NC(=O)[C@H](Cc1cnc[nH]1)NC(=O)[C@H](CCCCN=[N+]=[N-])NC(=O)[C@H](CCCC)NC(C)=O)C(N)=O |  | 1.9 |  | 
7 | CCCC[C@H](NC(C)=O)C(=O)N[C@H]1CCn2cc(nn2)CCC[C@@H](C(N)=O)NC(=O)[C@H](Cc2c[nH]c3ccccc23)NC(=O)[C@H](CCCNC(=N)N)NC(=O)[C@@H](Cc2ccccc2)NC(=O)[C@H](Cc2cnc[nH]2)NC1=O | 0.074 | 0.045 | 0.048 | 0.2
8 | CCCC[C@H](NC(C)=O)C(=O)N[C@@H](CC(=O)O)C(=O)N[C@@H](Cc1c[nH]cn1)C(=O)N[C@H](Cc1ccccc1)C(=O)N[C@@H](CCCN=C(N)N)C(=O)N[C@@H](Cc1c[nH]c2ccccc12)C(=O)N[C@@H](CCCCN)C(N)=O |  |  | 0.21 | 1.1
9 | CCCCCC[C@H](NC(=O)[C@H](Cc1c[nH]c2ccccc12)NC(=O)[C@H](CCCNC(=N)N)NC(=O)[C@@H](Cc1ccccc1)NC(=O)[C@H](Cc1cnc[nH]1)NC(=O)[C@H](CN=[N+]=[N-])NC(=O)[C@H](CCCC)NC(C)=O)C(N)=O | 0.53 | 0.13 | 0.14 | 1.32
10 | CCCC[C@H](NC(C)=O)C(=O)N[C@H]1CCCc2cn(nn2)CC[C@@H](C(N)=O)NC(=O)[C@H](Cc2c[nH]c3ccccc23)NC(=O)[C@H](CCCNC(=N)N)NC(=O)[C@@H](Cc2ccccc2)NC(=O)[C@H](Cc2cnc[nH]2)NC1=O | 0.1 | 0.042 | 0.051 | 0.21
11 | CCCC[C@H](NC(C)=O)C(=O)N[C@H]1CCCn2cc(nn2)CC[C@@H](C(N)=O)NC(=O)[C@H](Cc2c[nH]c3ccccc23)NC(=O)[C@H](CCCNC(=N)N)NC(=O)[C@@H](Cc2ccccc2)NC(=O)[C@H](Cc2cnc[nH]2)NC1=O | 0.71 | 1.88 | 0.85 | 1.91
12 | CCCC[C@H](NC(C)=O)C(=O)N[C@H]1CCc2cn(nn2)CCC[C@@H](C(N)=O)NC(=O)[C@H](Cc2c[nH]c3ccccc23)NC(=O)[C@H](CCCNC(=N)N)NC(=O)[C@@H](Cc2ccccc2)NC(=O)[C@H](Cc2cnc[nH]2)NC1=O | 0.11 | 0.34 | 0.22 | 0.29
13 | CCCC[C@H](NC(C)=O)C(=O)N[C@H]1CCn2cc(nn2)CC[C@@H](C(N)=O)NC(=O)[C@H](Cc2c[nH]c3ccccc23)NC(=O)[C@H](CCCNC(=N)N)NC(=O)[C@@H](Cc2ccccc2)NC(=O)[C@H](Cc2cnc[nH]2)NC1=O | 0.2 | 0.07 | 0.067 | 0.29
